# Compound activity (PubChem)
# In the library only some 2.3% were active in any assay of this set; here they are far more common.
# TRPC6 inhibitor – mouse TRPC6 channel inhibitors, primary screen, cell-based, HEK293, membrane potential dye | hit rate 1.1% among 310,000 | B-score at 10 µM | ACh-evoked depolarization; active compounds read low | AID 2553, 2010 | Short transient receptor potential channel 6 (Mus musculus), Q61143;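 active = B-score under library mean minus 3 SD, initial fluorescence not abnormally high, positive integrated signal ratio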;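 note: B-score derived from integrated fluorescence ratio over the kinetic read; more negative B-score means stronger inhibition of depolarization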
# Target sequence (Q61143 whole entry, looked up): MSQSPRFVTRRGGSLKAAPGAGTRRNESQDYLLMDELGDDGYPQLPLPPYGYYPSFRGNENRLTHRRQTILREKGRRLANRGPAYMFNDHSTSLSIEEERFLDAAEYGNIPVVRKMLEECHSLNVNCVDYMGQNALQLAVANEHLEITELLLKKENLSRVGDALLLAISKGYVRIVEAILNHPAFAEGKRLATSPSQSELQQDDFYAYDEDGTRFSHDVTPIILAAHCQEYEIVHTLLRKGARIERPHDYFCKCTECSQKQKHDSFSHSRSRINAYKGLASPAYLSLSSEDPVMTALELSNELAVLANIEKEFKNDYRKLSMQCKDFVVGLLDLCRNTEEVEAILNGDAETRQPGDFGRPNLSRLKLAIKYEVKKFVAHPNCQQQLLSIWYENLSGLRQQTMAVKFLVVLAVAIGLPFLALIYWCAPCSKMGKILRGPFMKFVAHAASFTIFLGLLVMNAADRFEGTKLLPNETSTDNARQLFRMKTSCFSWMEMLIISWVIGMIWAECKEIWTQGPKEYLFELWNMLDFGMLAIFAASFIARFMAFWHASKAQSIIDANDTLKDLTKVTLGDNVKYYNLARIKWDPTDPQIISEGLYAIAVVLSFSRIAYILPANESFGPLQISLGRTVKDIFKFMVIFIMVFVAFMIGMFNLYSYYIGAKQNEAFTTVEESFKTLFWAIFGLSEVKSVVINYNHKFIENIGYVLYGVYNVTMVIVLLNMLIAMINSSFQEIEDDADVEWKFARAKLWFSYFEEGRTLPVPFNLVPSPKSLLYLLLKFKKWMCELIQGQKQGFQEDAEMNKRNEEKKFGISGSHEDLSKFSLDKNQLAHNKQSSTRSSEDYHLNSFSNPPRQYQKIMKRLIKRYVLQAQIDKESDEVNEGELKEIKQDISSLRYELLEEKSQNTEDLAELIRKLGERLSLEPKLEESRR
# TRPC4 potent – positive allosteric modulators of TRPC4, primary screen, cell-based, mouse TRPC4beta, HEK293 mu-opioid, Fluo-4 calcium; hit rate 0.42% among 310,000; Short transient receptor potential channel 4 (Mus musculus), Q9QUQ5; B-score at 10 µM; DAMGO EC20, Fluo-4 Ca2+ flux; active compounds read high;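 active = B-score of calcium response area above 5 SD of library B-scores, with initial fluorescence ratio within 5 SD of library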;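 note: B-score of integrated fluorescence ratio over time as area under calcium response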
# TRPC6 act – mouse TRPC6 channel activators, primary screen, cell-based, HEK293, membrane potential dye; Short transient receptor potential channel 6 (Mus musculus), Q61143; HEK293-TRPC6 membrane potential dye fluorescence; active compounds read high; B-score at 10 µM; hit rate 0.13% among 310,000;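 active = B-score of the integrated fluorescence ratio above library mean plus 3 SD, and starting fluorescence ratio within library mean plus 5 SD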;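 note: higher score means more depolarization so channel activation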
# TRPC4 act – activators of mouse TRPC4 channel, primary screen, Fluo4 calcium, HEK293 TRPC4beta/mu-opioid cells; Fluo4 calcium fluorescence; active compounds read high; hit rate 0.49% among 310,000; B-score at 10 µM; Short transient receptor potential channel 4 (Mus musculus), Q9QUQ5;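 active = B-score above 5 SD of library B-scores, and initial fluorescence ratio not above library mean plus 5 SD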;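 note: positive B-score marks a calcium rise read as TRPC4 activation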
#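 Test system: HEK293 cells stably co-expressing mouse TRPC4beta and mu-opioid receptor | Schedule: Fluo4 dye loading 45 min at room temperature, 110 s recording | Measured by: Kinetic Fluo4 calcium fluorescence, 5 s baseline at 1 Hz | Evaluation: B score of integrated ratio | Controls: Buffer (low) and maximal DAMGO (high)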
# TRPC4 block – inhibitors of mouse TRPC4 channel, primary screen, Fluo4 calcium, HEK293 TRPC4beta/mu-opioid cells | Short transient receptor potential channel 4 (Mus musculus), Q9QUQ5 | DAMGO-evoked Fluo4 calcium flux; active compounds read low | B-score at 10 µM | hit rate 0.39% among 300,000;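 active = B-score over 3 SD under the library average, no early fluorescence shift, positive overall ratio signal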
#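 test system = HEK293 cells with stable TRPC4beta plus mu-opioid receptor expression | detection = Fluo4 Ca2+ flux fluorescence | read-out = integrated fluorescence ratio relative to baseline, converted to per-well B score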
# TRPC4 sel inh 2 – second selectivity test of TRPC6 inhibitors: effect on mouse TRPC4 | shares compounds with TRPC6 inhibitor | HEK293 TRPC4/MOR, membrane potential dye fluorescence; channel activated by saturating DAMGO dose | inhibition, % at 10 µM | hit rate 42% among 920 | AID 2776;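 active = compounds whose fluorescence signal differed from control wells by over 3 SD, either direction, in both duplicate plates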
# TRPC4 spec – mouse TRPC4 modulation by TRPC6 hits, confirmation, selectivity assay for TRPC6 inhibitor project, cell-based, HEK293 TRPC4/mu-opioid, membrane potential dye. membrane potential fluorescence. shares compounds with TRPC6 inhibitor. hit rate 61% among 920. AID 2777, 2010. activity change, negative = inhibition, % at 10 µM;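 active = rise or fall in signal beyond 3 SD of buffer-only wells in both replicate plates, either sign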;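 note: integrated kinetic ratio of fluorescence range over baseline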
# HEK293 MPD ctr 2-1 – nonspecific membrane potential effects, parental HEK293, confirmation, counter-screen for TRPC6 inhibitor project, cell-based, second counter screen. signal change vs control, % at 10 µM. shares compounds with TRPC6 inhibitor. parental HEK293 membrane potential dye fluorescence; maximal acetylcholine challenge after compound addition. hit rate 31% among 920. AID 2779, 2010;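 active = membrane potential signal moving either way by over 3 SD of the maximum-effect control, in both duplicate plates, meaning non-specific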
# HEK293 MPD ctr-1 – membrane potential modulation in parental HEK293, confirmation, counter-screen for TRPC6 inhibitor project, cell-based | AID 2780, 2010 | membrane potential signal change, % at 10 µM | parental HEK293 membrane potential dye fluorescence | shares compounds with TRPC6 inhibitor | hit rate 60% among 920;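 active = membrane potential signal shifting up or down by more than 3 SD of buffer-only wells, on both duplicate plates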
# HEK293 MPD ctr-2 – parental HEK293 membrane potential modulation, confirmation, counter-screen for TRPC6 modulator project, cell-based | hit rate 51% among 2,400 | membrane potential dye fluorescence | membrane potential signal change, % at 10 µM | shares compounds with TRPC6 inhibitor;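 active = membrane potential signal moves up or down beyond 5 SD from buffer-only wells, on both duplicate plates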
# HEK293 MPD ctr 2-2 – second counter-screen for TRPC6 modulators: effect in parental HEK293 cells. AID 488926. membrane potential dye fluorescence; after compound, maximal acetylcholine stimulation. hit rate 14% among 2,400. shares compounds with TRPC6 inhibitor. inhibition, % at 10 µM;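 active = membrane potential signal drops by more than 5 SD from the mean control signal, in both duplicate plates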;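 note: plate controls were acetylcholine ECmax control wells for no effect and buffer only wells for full effect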
# TRPC4 ctr mod – TRPC4 modulation by TRPC6 hit compounds, confirmation, selectivity assay for TRPC6 modulator project, cell-based, HEK293 TRPC4/mu-opioid, membrane potential dye, mouse | shares compounds with TRPC6 inhibitor | membrane potential fluorescence | percent change from control (negative = decrease, positive = increase), % at 10 µM | hit rate 69% among 2,400;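 active = membrane potential signal moved up or down beyond 5 SD of buffer control wells, in both duplicate plates, actives on both sides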;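 note: plate controls were assay buffer wells for no effect and DAMGO maximal-effect wells for full effect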
# TRPC4/MOR inh 2 – second selectivity test of TRPC6 modulators against mouse TRPC4; HEK293 TRPC4/mu-opioid, membrane potential dye fluorescence; stimulated with maximal-effect DAMGO; shares compounds with TRPC6 inhibitor; AID 488928; hit rate 55% among 2,400; inhibition, % at 10 µM;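 active = drop in membrane potential signal beyond 5 SD of the control wells in both duplicate plates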;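 note: TRPC4 counter screen for TRPC6 hits run under conditions tuned for TRPC6 not TRPC4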
# TRPC6 block conf – mouse TRPC6 channel inhibitors, confirmation, HEK293 cells, membrane potential dye, duplicate; inhibition, % at 10 µM; hit rate 43% among 3,300; ACh-evoked depolarization; shares compounds with TRPC6 inhibitor;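 active = fluorescence ratio falls more than 5 SD below the full-stimulation control mean, in both duplicate runs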;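 note: integrated fluorescence ratio of peak minus minimum over baseline after agonist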
# TRPC6 act confirm – mouse TRPC6 channel activators, confirmation, HEK293 cells, membrane potential dye, duplicate | HEK293-TRPC6 membrane potential dye fluorescence, FDSS | shares compounds with TRPC6 inhibitor | activation, % at 10 µM | hit rate 11% among 2,800;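 active = ratio signal rise beyond 5 SD above unstimulated control wells' mean, seen in both duplicate runs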;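 note: plate controls were buffer EC0 wells for no effect and acetylcholine ECmax response for full effect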
# Starred values were filed as active, the others as inactive; i = inactive; nt = no result shown.
SMILES,TRPC6 inhibitor,TRPC4 potent,TRPC6 act,TRPC4 act,TRPC4 block,HEK293 MPD ctr-2,HEK293 MPD ctr 2-2,TRPC4 ctr mod,TRPC4/MOR inh 2,TRPC6 block conf,TRPC6 act confirm,others
CCOC(=O)N1CCN(C(=O)COc2ccc3ccccc3c2Br)CC1,-6.6*,i,i,i,i,i,i,12%*,i,i,nt,
O=C1c2ccccc2S(=O)(=O)c2cc(C(=O)N3CCN(c4ccc(Cl)cn4)CC3)ccc21,i,i,i,i,i,nt,nt,nt,nt,nt,nt,
CCC(=O)N1N=C(c2ccccc2)CC1c1ccccc1 (stereo unspecified),i,i,i,i,i,nt,nt,nt,nt,nt,nt,
O=C(O)CC(NC(=O)Cc1ccc([N+](=O)[O-])cc1)c1ccc2c(c1)OCO2 (stereo unspecified),i,i,i,i,i,nt,nt,nt,nt,nt,nt,
CC[C@H](C)[C@H](NC(=O)OCc1ccccc1)C(=O)Nc1ccc(NC(C)=O)cc1,i,i,i,i,i,nt,nt,nt,nt,nt,nt,
Cc1cc(C)cc(NCc2cc3c(cc2[N+](=O)[O-])OCO3)c1,i,i,i,i,i,nt,nt,nt,nt,nt,nt,
CCCCN(CCCC)c1cn[nH]c(=O)c1Cl,-6.9*,i,i,i,i,nt,nt,nt,nt,i,nt,TRPC4 sel inh 2=i;TRPC4 spec=21%*;HEK293 MPD ctr 2-1=i;HEK293 MPD ctr-1=11%*
O=C(CSc1nnc(C2CC2)n1Cc1ccccc1)c1cc2ccccc2o1,-5.2*,i,i,i,i,169%*,i,24%*,i,i,nt,
O=C(NCCCN1CCCC1)c1ccc2c(c1)N(Cc1ccccc1)CCS2,-5.9*,i,i,i,i,i,i,-8.5%*,80%*,62%*,i,
O=[N+]([O-])c1ccc(C2CN=C(Nc3ccccc3)S2)cc1 (stereo unspecified),i,i,i,i,i,nt,nt,nt,nt,nt,nt,
O=C(CCc1ccccc1)c1c(O)cc(O)cc1O,-5.6*,i,i,i,i,-84%*,i,-20%*,74%*,50%*,i,
Cc1ccc2nc(C)cc(Nc3ccc4c(c3)OCCO4)c2c1,-6.3*,i,i,i,-8*,-72%*,i,i,67%*,64%*,i,
Cc1cc(OCC(=O)NCCCn2ccnc2)c2c(C)c(C)c(=O)oc2c1,-6.1*,i,i,i,i,-276%*,i,-48%*,36%*,i,i,
CCOc1ccc(S(=O)(=O)Nc2cccc(Cl)c2)cc1,i,i,i,i,i,nt,nt,nt,nt,nt,nt,
CC(C)(C)c1oc(C(=O)O)cc1CN1CCOCC1,i,i,i,i,i,nt,nt,nt,nt,nt,nt,
CN1\C(=C/C=C/C=C/C=[N+](C)C)C(C)(C)c2ccccc21,-5.2*,i,i,i,i,533%*,i,-20%*,32%*,48%*,i,
CN(C)CCN(C(=O)CN1C(=O)c2ccccc2C1=O)c1nc2cc3c(cc2s1)OCO3,i,i,i,i,i,nt,nt,nt,nt,nt,nt,
Cc1ccc(C2N(c3ccccc3)C(=S)N3CCCN23)cc1 (stereo unspecified),-7.5*,i,i,i,i,nt,nt,nt,nt,70%*,i,TRPC4 sel inh 2=i;TRPC4 spec=i;HEK293 MPD ctr 2-1=i;HEK293 MPD ctr-1=i
COc1ccc(-n2cc(CNCCCn3ccnc3)c(-c3cccc(F)c3)n2)cc1,-6*,i,i,i,i,i,i,-8.5%*,74%*,42%*,i,
O=C(C1=C(c2ccccc2)C(=O)c2ccccc2C1=O)c1ccccc1,i,i,i,i,i,nt,nt,nt,nt,nt,nt,
Cc1cc(N2CCN(C)CC2)nc2ccc(NC(=O)c3ccc(Br)o3)cc12,-6.3*,i,i,i,i,-100%*,i,i,80%*,67%*,i,
COc1ccc(OC)c(/C=C2\SC(=S)N(C(C(=O)O)c3ccccc3)C2=O)c1 (stereo unspecified),i,i,18*,i,i,412%*,i,83%*,i,i,175%*,
CC(=O)Nc1ccc(NC(=O)C(C)OC(=O)C2CCN(S(=O)(=O)c3ccc4c(c3)OCCO4)CC2)cc1 (stereo unspecified),i,i,i,i,i,nt,nt,nt,nt,nt,nt,
